Data set [1] concerns the target D(2) dopamine receptor (Homo sapiens, UniProt P14416). Description: Binding affinity to human dopamine D2 receptor by radioligand binding assay.
Data set [2] has as its target Sodium-dependent serotonin transporter (Homo sapiens, UniProt P31645). In words: Binding affinity to human SERT by radioligand binding assay.
Data set [3] can be described thus: Binding affinity to sigma 2 receptor (unknown origin) by radioligand binding assay. Set-up: species or system Homo sapiens.
In data set [4] the target is Beta-2 adrenergic receptor (Homo sapiens, UniProt P07550). In words: Binding affinity to human beta-2 adrenergic receptor by radioligand binding assay.
Beta-2 adrenergic receptor, sequence (P07550 whole entry): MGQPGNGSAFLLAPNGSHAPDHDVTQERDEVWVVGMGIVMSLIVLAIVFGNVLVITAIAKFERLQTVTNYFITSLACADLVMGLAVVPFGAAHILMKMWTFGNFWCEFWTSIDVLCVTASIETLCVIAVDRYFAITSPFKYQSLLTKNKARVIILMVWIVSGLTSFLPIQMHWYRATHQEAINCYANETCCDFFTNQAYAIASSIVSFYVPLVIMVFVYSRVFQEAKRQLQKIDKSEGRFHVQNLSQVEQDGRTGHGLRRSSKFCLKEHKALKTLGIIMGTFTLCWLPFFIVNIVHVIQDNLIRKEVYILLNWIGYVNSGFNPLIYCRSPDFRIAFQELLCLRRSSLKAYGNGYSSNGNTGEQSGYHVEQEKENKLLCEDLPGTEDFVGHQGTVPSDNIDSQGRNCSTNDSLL
The subject of data set [5] is Mus musculus. Description: Cataleptic activity in C57BL/6J mouse at 0.01 to 30 mg/kg, ip measured after 60 mins. The data set is classed as ADME, organism-based. Conditions: in vivo, 1 h.
Data set [6] concerns the target T1, D(4) dopamine receptor (Homo sapiens, UniProt P21917).
T1 sequence (P21917 whole entry): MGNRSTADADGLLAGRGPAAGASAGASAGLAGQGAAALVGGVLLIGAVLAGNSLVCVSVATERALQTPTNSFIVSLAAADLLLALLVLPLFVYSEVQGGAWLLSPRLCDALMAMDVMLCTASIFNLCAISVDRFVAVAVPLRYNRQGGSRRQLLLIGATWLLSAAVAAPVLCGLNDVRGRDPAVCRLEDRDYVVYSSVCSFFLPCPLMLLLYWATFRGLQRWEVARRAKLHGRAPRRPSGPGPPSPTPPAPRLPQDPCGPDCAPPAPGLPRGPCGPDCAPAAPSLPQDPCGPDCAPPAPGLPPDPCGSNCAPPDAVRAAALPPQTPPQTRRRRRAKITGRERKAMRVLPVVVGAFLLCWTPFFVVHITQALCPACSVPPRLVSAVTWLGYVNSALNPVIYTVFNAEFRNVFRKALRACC
In words: Binding affinity to human dopamine D4 receptor by radioligand binding assay.

The target of data set [7] is T2, Alpha-2C adrenergic receptor (Homo sapiens, UniProt P18825).
T2 sequence (P18825 whole entry): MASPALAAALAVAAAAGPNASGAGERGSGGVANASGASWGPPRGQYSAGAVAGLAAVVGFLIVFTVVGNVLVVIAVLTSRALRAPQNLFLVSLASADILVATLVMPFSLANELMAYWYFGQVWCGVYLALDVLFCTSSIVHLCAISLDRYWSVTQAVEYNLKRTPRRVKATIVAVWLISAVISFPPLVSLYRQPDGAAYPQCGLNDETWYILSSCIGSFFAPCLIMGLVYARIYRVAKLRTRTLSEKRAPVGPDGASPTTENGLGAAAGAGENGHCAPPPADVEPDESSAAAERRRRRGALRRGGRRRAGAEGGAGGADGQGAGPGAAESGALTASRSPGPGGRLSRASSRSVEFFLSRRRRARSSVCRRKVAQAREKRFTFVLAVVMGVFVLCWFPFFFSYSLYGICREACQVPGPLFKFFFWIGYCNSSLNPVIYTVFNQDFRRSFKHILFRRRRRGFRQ
In words: Binding affinity to human alpha-2C adrenergic receptor by radioligand binding assay.

Data set [8] has as its target Histamine H2 receptor (Homo sapiens, UniProt P25021). Description: Binding affinity to histamine H2 receptor (unknown origin) by radioligand binding assay.
In data set [9] the target is D(3) dopamine receptor (Homo sapiens, UniProt P35462). Description: Binding affinity to dopamine D3 receptor (unknown origin) by radioligand binding assay.
D(3) dopamine receptor, sequence (P35462 whole entry): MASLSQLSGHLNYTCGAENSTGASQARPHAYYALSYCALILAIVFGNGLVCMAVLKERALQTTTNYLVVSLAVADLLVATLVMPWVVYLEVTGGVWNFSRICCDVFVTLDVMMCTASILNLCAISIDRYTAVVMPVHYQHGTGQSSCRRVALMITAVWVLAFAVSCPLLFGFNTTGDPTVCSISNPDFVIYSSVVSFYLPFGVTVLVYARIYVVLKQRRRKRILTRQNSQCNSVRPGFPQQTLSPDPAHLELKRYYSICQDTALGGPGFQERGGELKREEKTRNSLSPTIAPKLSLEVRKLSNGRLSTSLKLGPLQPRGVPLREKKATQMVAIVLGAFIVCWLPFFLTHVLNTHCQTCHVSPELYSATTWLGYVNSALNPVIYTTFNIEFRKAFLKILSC
In data set [10] the target is 5-hydroxytryptamine receptor 6 (Homo sapiens, UniProt P50406). In words: Binding affinity to human 5HT6 receptor by radioligand binding assay.
5-hydroxytryptamine receptor 6, sequence (P50406 whole entry): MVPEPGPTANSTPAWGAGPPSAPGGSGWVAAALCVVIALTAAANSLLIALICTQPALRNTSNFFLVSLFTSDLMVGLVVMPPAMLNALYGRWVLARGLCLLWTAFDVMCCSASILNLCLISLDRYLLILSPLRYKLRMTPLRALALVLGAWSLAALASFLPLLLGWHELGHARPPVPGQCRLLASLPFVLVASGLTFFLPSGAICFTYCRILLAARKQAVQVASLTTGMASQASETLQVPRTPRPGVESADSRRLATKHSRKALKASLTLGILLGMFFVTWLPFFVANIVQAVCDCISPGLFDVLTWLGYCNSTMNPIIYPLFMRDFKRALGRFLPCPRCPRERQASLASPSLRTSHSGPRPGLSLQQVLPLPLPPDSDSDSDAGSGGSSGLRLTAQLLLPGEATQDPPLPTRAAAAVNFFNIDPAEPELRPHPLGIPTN
The target in data set [11] is T3, 5-hydroxytryptamine receptor 1A (Homo sapiens, UniProt P08908).
T3 sequence (P08908 whole entry): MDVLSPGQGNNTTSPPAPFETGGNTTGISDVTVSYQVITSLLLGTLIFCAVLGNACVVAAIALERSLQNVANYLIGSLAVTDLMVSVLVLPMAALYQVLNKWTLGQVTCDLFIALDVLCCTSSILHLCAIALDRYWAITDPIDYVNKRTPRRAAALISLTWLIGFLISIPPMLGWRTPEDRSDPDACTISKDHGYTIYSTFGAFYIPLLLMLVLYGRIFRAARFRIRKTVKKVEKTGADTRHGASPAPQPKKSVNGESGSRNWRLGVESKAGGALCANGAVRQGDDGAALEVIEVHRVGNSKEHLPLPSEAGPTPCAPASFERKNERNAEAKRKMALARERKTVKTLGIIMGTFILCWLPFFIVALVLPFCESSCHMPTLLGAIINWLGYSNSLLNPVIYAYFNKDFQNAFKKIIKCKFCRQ
Description: Binding affinity to human 5HT1A receptor by radioligand binding assay.

Data set [12] addresses T4, Muscarinic acetylcholine receptor M5 (Homo sapiens, UniProt P08912).
T4 sequence (P08912 whole entry): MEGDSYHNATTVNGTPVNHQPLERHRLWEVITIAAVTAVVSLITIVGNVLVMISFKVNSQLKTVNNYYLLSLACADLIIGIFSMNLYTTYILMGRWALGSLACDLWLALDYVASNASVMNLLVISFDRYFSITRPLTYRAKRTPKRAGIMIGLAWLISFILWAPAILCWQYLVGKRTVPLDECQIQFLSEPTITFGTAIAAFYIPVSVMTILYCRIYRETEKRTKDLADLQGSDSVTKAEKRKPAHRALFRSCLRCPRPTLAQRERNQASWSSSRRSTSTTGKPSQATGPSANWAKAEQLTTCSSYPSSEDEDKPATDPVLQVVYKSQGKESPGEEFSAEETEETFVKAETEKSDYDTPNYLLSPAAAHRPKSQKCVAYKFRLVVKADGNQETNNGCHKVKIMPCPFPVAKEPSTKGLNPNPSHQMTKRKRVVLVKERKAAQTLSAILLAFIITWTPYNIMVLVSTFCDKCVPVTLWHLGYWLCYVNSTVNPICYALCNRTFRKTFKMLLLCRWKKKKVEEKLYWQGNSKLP
In words: Binding affinity to human muscarinic acetylcholine M5 receptor by radioligand binding assay.

Data set [13] has as its target T5, Alpha-2A adrenergic receptor (Homo sapiens, UniProt P08913).
T5 sequence (P08913 whole entry): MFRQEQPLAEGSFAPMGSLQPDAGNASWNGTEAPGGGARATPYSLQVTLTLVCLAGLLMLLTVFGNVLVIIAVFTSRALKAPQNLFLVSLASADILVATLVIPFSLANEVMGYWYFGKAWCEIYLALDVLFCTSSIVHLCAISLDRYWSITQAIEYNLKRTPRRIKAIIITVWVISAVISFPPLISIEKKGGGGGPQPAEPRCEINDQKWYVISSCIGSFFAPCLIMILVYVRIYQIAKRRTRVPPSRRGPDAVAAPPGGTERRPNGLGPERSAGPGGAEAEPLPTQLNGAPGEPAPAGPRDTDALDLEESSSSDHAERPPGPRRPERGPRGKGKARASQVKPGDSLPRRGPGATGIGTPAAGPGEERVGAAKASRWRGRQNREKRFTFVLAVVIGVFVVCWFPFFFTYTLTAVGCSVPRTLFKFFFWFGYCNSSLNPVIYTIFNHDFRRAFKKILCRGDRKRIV
Description: Binding affinity to human alpha-2A adrenergic receptor by radioligand binding assay.

The target of data set [14] is 5-hydroxytryptamine receptor 7 (Homo sapiens, UniProt P34969). In words: Binding affinity to human 5HT7 receptor by radioligand binding assay.
5-hydroxytryptamine receptor 7, sequence (P34969 whole entry): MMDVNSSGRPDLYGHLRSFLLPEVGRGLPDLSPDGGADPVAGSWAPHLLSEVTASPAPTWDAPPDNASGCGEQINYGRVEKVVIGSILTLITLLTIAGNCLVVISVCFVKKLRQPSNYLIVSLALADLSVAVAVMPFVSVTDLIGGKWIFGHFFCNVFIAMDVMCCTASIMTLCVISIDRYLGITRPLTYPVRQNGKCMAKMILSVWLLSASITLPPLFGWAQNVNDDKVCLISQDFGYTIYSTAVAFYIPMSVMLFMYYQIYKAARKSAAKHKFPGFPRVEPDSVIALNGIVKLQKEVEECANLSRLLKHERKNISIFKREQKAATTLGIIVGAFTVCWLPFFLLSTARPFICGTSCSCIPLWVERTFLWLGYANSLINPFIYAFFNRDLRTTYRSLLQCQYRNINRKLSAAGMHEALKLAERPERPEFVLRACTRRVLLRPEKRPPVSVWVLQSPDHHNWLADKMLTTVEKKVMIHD
For data set [15], the system named is Mus musculus. In words: Cognitive enhancing effect in NR1-KD mouse hypoglutamatergic model of schizophrenia assessed as reduction in duration of object exploration during training at 0.5 to 1 mg/kg, ip administered for 30 mins measured for 3 days relative to wild type mouse. The data set is classed as functional, organism-based. The method, boiled down:
(§1)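 Three daily 5-min trials: empty-chamber acclimation, two identical objects, then 24 h later one familiar plus one novel object (long-term memory). Sessions video-recorded; time spent investigating objects scored at training and testing.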

Data set [16] has as its system Mus musculus. Description: Attenuation of novel object recognition memory in wild type mouse assessed as decrease in preference for novel object at 1 mg/kg, ip administered for 30 mins measured for 3 days. Type of data set: functional, organism-based. The method, boiled down: as §1
For data set [17], the system named is Mus musculus. Description: Cognitive enhancing effect in NR1-KD mouse hypoglutamatergic model of schizophrenia assessed as reduction in duration of object exploration during testing at 0.5 to 1 mg/kg, ip administered for 30 mins measured for 3 days relative to wild type mouse. Type of data set: functional, organism-based. The method, boiled down: as §1
The subject of data set [18] is Mus musculus. In words: Effect on 120 dB acoustic stimulus-induced pulse-only response in C57BL/6J mouse at 4 mg/kg, ip administered for 10 mins followed by AMPH challenge. The data set is classed as functional, organism-based. The method, boiled down: (§2)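 Adult male C57BL/6 mice, n = 8–11/group, given vehicle or 0.5–4 mg/kg, then vehicle or 3 mg/kg amphetamine 10 min later. After 10 min acclimation in a startle chamber, 42 trials were run: 18 pulse-only (120 dB), 18 prepulse-pulse (4, 8, 12 dB prepulses) and 6 null. Peak startle (arbitrary units) was taken within 65 ms of pulse onset.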

Data set [19] concerns Mus musculus. Description: Cognitive enhancing effect in NR1-KD mouse hypoglutamatergic model of schizophrenia at 0.5 to 1 mg/kg, ip administered for 30 mins measured for 3 days by novel object recognition memory test. Type of data set: functional, organism-based. The method, boiled down: as §1
For data set [20], the system named is Mus musculus. Description: Suppression of AMPH-stimulated hyperlocomotion in C57BL/6J mouse assessed as reduction in distance travelled in open field at 2 mg/kg, ip administered for 15 mins followed by AMPH challenge measured after 105 mins. The data set is classed as functional, organism-based. The method, boiled down:
(§3)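 Mice, n = 7–10/treatment, injected with vehicle or 2–30 mg/kg and placed in an open field monitored by infrared beams. After 15 min baseline, they were given vehicle or 3 mg/kg d-amphetamine and recorded for a further 105 min. Distance travelled was taken in 5-min bins or as a cumulative value over 15 min baseline plus 75 min post-amphetamine.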

The subject of data set [21] is Mus musculus. Description: Effect on 120 dB acoustic stimulus-induced pulse-only response in C57BL/6J mouse at 4 mg/kg, ip administered for 10 mins. The data set is classed as functional, organism-based. The method, boiled down: as §2
Data set [22] concerns Mus musculus. In words: Increase in AMPH-disrupted 4 to 12 dB prepulse inhibition in C57BL/6J mouse at 2 mg/kg administered for 10 mins followed by AMPH challenge. Type of data set: functional, organism-based. The method, boiled down: as §2
Data set [23] relates to Mus musculus. Description: Reduction in 120 dB acoustic stimulus-induced pulse-only response in C57BL/6J mouse at 0.5 to 2 mg/kg dose followed by AMPH challenge. The data set is classed as functional, organism-based. The method, boiled down:
as §2

In data set [24] the test system is Mus musculus. Description: Increase in AMPH-disrupted 4 to 12 dB prepulse inhibition in C57BL/6J mouse at 4 mg/kg, ip administered for 10 mins followed by AMPH challenge. The data set is classed as functional, organism-based. The method, boiled down: as §2
Data set [25] has as its system Mus musculus. Description: Restoration of AMPH-disrupted 4 to 12 dB prepulse inhibition in C57BL/6J mouse at 0.5 to 1 mg/kg, ip administered for 10 mins followed by AMPH challenge. The data set is classed as functional, organism-based. The method, boiled down:
as §2

Data set [26] relates to Mus musculus. In words: Suppression of AMPH-stimulated hyperlocomotion in C57BL/6J mouse assessed as reduction in distance travelled in open field at 5 to 30 mg/kg, ip administered for 15 mins followed by AMPH challenge measured after 105 mins. The data set is classed as functional, organism-based. The method, boiled down: as §3
Data set [27] addresses 5-hydroxytryptamine receptor 2B (Homo sapiens, UniProt P41595). In words: Agonist activity at recombinant human 5HT2B receptor expressed in Flp-In-293 cells assessed as calcium flux at 10 uM by FLIPR assay relative to 5-HT. The data set is classed as functional, cell-based.
The subject of data set [28] is Mus musculus. In words: Cataleptic activity in ip dosed C57BL/6J mouse measured after 60 mins. Type of data set: organism-based. The note with it: in vivo, 1 h. The method, boiled down:
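Male C57BL/6J mice, n = 8–10/treatment/time-point, front paws placed on a 2.5 mm horizontal bar with rear paws on the bench, tested at baseline and then injected with vehicle, haloperidol (0.01–10 mg/kg) or test agent (0.01–30 mg/kg). Separate groups were scored at 60 min as time until paw removal, with a 60 s cut-off.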

The source made the active and inactive calls. Some results are limits rather than exact numbers.

In general, pKi refers to the Ki on a negative log10 scale, so that one unit is a factor of ten. Read a high pKi as a small Ki. A word on the Emax: it is the size of the effect at its maximum, as opposed to the concentration needed.

Sodium-dependent serotonin transporter, sequence (P31645 whole entry): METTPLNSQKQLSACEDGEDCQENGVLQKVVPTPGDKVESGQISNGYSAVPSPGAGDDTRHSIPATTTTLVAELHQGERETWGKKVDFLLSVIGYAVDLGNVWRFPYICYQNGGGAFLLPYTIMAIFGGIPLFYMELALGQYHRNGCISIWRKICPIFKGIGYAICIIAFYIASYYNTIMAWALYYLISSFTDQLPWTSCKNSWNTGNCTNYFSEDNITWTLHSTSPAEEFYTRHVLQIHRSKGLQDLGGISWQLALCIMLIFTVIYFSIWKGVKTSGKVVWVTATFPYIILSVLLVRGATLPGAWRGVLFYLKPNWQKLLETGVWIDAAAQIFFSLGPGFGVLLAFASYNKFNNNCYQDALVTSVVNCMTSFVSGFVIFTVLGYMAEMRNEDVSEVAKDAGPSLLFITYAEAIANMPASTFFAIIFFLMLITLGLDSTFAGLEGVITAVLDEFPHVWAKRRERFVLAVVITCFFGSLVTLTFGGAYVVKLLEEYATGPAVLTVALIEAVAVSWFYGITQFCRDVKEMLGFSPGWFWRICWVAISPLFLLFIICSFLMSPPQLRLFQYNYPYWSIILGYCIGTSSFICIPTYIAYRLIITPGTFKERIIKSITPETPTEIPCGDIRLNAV
D(2) dopamine receptor, sequence (P14416 whole entry): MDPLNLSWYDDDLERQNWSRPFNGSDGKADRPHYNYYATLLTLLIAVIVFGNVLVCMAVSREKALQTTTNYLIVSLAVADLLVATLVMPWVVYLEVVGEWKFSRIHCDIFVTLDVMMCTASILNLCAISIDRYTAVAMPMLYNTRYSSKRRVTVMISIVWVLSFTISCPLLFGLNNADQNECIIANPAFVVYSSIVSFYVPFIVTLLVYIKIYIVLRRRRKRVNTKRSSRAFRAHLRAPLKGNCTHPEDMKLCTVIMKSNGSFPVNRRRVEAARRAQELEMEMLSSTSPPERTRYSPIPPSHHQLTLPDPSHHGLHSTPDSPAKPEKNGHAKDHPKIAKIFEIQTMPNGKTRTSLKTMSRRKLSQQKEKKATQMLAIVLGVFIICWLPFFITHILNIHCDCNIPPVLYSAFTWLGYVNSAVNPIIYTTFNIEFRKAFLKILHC
5-hydroxytryptamine receptor 2B, sequence (P41595 whole entry): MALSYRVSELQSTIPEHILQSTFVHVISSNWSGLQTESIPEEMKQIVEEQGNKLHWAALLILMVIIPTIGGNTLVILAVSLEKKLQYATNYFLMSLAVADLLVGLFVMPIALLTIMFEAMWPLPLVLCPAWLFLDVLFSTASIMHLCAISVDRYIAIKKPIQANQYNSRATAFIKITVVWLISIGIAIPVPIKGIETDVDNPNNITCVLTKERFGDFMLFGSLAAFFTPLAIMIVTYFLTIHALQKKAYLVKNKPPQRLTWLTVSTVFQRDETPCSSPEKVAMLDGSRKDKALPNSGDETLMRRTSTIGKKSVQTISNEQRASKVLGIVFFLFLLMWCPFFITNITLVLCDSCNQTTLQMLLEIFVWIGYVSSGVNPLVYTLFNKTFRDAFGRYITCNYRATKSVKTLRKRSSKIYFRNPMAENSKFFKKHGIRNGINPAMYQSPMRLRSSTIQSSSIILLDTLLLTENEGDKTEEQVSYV
Histamine H2 receptor, sequence (P25021 whole entry): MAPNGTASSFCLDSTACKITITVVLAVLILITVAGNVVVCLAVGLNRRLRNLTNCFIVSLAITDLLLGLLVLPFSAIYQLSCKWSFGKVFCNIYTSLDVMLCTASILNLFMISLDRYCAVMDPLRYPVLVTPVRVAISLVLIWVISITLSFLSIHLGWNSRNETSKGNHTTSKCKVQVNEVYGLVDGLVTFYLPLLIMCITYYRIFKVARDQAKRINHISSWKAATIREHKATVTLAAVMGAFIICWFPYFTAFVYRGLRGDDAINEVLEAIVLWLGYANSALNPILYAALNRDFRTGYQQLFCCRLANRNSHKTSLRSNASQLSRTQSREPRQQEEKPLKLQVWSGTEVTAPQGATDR

As for `C=CCOc1cc(F)c(F)cc1C1CC1CN.Cl` (single isomer, unassigned; (+)), the Ki in data set [1] amounted to 4.9 µM; in [2] it was 1260 nM; in data set [3] it was 2110 nM; in data set [4], 807 nM; in [6] it was 1680 nM; in data set [7], 278 nM. The Ki in [8] was 3.39 µM; in data set [9] (read-out: Ki), 201 nM; in data set [9] (read-out: pKi (converted)), 195 nM; in [10] (read-out: Ki), 111 nM; in [10] (read-out: pKi (converted)), 115 nM; in [11] (read-out: Ki), 750 nM. For the same compound, the Ki in [11] (read-out: pKi (converted)) is 933 nM; in data set [12], 2840 nM; in data set [13] (read-out: Ki), 661 nM; in data set [13] (read-out: pKi (converted)), 166 nM; in [14] (read-out: Ki) it was 1270 nM; in [14] (read-out: pKi (converted)), 1020 nM. The compound further gave a negative logarithm of the Ki (pKi) in [3] of 5.68. For the same compound, the Activity result in data set [5] is “Non-toxic”.

`C=CCOc1cc(F)c(F)cc1C1CC1CN` (single isomer, unassigned; (+)): the result in [15], in data set [16], in data set [17], in [19], in [22] and in [23] was Active. For the same compound, the outcome in [25] was Active. In addition, the result in data set [18], in data set [20], in [21] and in [24] was inactive. Moreover, the Activity result in [26] was “Dose-dependent effect”.

Turning to `C=CCOc1cc(F)c(F)cc1C1CC1CN` (single isomer, unassigned; (-)), in data set [27], the Emax was less than 15%.

For `O=C(CCCN1CCC(O)(c2ccc(Cl)cc2)CC1)c1ccc(F)cc1` [HALOPERIDOL], the Activity result in data set [28] is on record as “Dose-dependent effect”.
